Data as given in ChEMBL document CHEMBL5058577, “EUbOPEN Chemogenomics Library 2 (Multiplex)” (2022).

System: Fibroblast
Test: Multiplex assay against human fibroblast
Format: toxicity, cell-based
How it was run: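 Tubulin, mitochondrial-mass and membrane-permeability phenotypes are per cents of healthy-nucleus cells. Cells were gated by CellPathfinder machine learning into Hoechst high-intensity objects or normal cells, normal cells into healthy, pyknosed or fragmented nuclei, and pyknosed cells into mitotic or apoptotic. Before that, live cells stained at seeding with Hoechst33342, BioTracker Green Microtubule Cytoskeleton Dye, MitoTracker Red and Annexin V Alexa Fluor 680 were imaged on a CQ1 microscope at 37°C and 5% CO2 after compound addition.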

[1] = 12 h, 1 µM, compound concentration 1 uM, replicate 1
[2] = 12 h, 1 µM, compound concentration 1 uM, replicate 2
[3] = 12 h, 10 µM, compound concentration 10 uM, replicate 1
[4] = 12 h, 10 µM, compound concentration 10 uM, replicate 2
[5] = 24 h, 1 µM, compound concentration 1 uM, replicate 1
[6] = 24 h, 1 µM, compound concentration 1 uM, replicate 2
[7] = 24 h, 10 µM, compound concentration 10 uM, replicate 1
[8] = 24 h, 10 µM, compound concentration 10 uM, replicate 2
[9] = 48 h, 1 µM, compound concentration 1 uM, replicate 1
[10] = 48 h, 1 µM, compound concentration 1 uM, replicate 2
[11] = 48 h, 10 µM, compound concentration 10 uM, replicate 1
[12] = 48 h, 10 µM, compound concentration 10 uM, replicate 2

N#Cc1cc(F)cc(-c2nc(-c3ccc(F)cn3)no2)c1
Population Apoptotic (%) [1]: 28%
Population Fragmented Nuclei (%) [1]: 21%
Population Healthy Nuclei (%) [1]: 63%
Population Hoechst High Intensity Objects (%) [1]: 0%
Population Membrane Permeable-Phenotype (%) [1]: 2%
Population Mitochondria Different-Phenotype (%) [1]: 5%
Population Mitotic Cells (%) [1]: 71%
Population Normal (%) [1]: 100%
Population Pyknosed Nuclei (%) [1]: 15%
Population Tubulin-Different-Phenotype (%) [1]: 22%
Total Cell Count [1]: 136
Population Apoptotic (%) [2]: 38%
Population Fragmented Nuclei (%) [2]: 32%
Population Healthy Nuclei (%) [2]: 37%
Population Hoechst High Intensity Objects (%) [2]: 6%
Population Membrane Permeable-Phenotype (%) [2]: 15%
Population Mitochondria Different-Phenotype (%) [2]: 6%
Population Mitotic Cells (%) [2]: 61%
Population Normal (%) [2]: 93%
Population Pyknosed Nuclei (%) [2]: 29%
Population Tubulin-Different-Phenotype (%) [2]: 48%
Total Cell Count [2]: 93
Population Apoptotic (%) [3]: 48%
Population Fragmented Nuclei (%) [3]: 15%
Population Healthy Nuclei (%) [3]: 67%
Population Hoechst High Intensity Objects (%) [3]: 1%
Population Membrane Permeable-Phenotype (%) [3]: 2%
Population Mitochondria Different-Phenotype (%) [3]: 5%
Population Mitotic Cells (%) [3]: 51%
Population Normal (%) [3]: 98%
Population Pyknosed Nuclei (%) [3]: 17%
Population Tubulin-Different-Phenotype (%) [3]: 23%
Total Cell Count [3]: 179
Population Apoptotic (%) [4]: 28%
Population Fragmented Nuclei (%) [4]: 42%
Population Healthy Nuclei (%) [4]: 32%
Population Hoechst High Intensity Objects (%) [4]: 8%
Population Membrane Permeable-Phenotype (%) [4]: 9%
Population Mitochondria Different-Phenotype (%) [4]: 12%
Population Mitotic Cells (%) [4]: 72%
Population Normal (%) [4]: 91%
Population Pyknosed Nuclei (%) [4]: 24%
Population Tubulin-Different-Phenotype (%) [4]: 36%
Total Cell Count [4]: 110
Population Apoptotic (%) [5]: 40%
Population Fragmented Nuclei (%) [5]: 19%
Population Healthy Nuclei (%) [5]: 68%
Population Hoechst High Intensity Objects (%) [5]: 2%
Population Membrane Permeable-Phenotype (%) [5]: 1%
Population Mitochondria Different-Phenotype (%) [5]: 3%
Population Mitotic Cells (%) [5]: 60%
Population Normal (%) [5]: 97%
Population Pyknosed Nuclei (%) [5]: 11%
Population Tubulin-Different-Phenotype (%) [5]: 18%
Total Cell Count [5]: 131
Population Apoptotic (%) [6]: 27%
Population Fragmented Nuclei (%) [6]: 39%
Population Healthy Nuclei (%) [6]: 38%
Population Hoechst High Intensity Objects (%) [6]: 7%
Population Membrane Permeable-Phenotype (%) [6]: 12%
Population Mitotic Cells (%) [6]: 72%
Population Normal (%) [6]: 92%
Population Pyknosed Nuclei (%) [6]: 22%
Population Tubulin-Different-Phenotype (%) [6]: 58%
Total Cell Count [6]: 88
Population Apoptotic (%) [7]: 70%
Population Fragmented Nuclei (%) [7]: 12%
Population Healthy Nuclei (%) [7]: 70%
Population Hoechst High Intensity Objects (%) [7]: 4%
Population Membrane Permeable-Phenotype (%) [7]: 0%
Population Mitochondria Different-Phenotype (%) [7]: 6%
Population Mitotic Cells (%) [7]: 29%
Population Normal (%) [7]: 95%
Population Pyknosed Nuclei (%) [7]: 16%
Population Tubulin-Different-Phenotype (%) [7]: 22%
Total Cell Count [7]: 170
Population Apoptotic (%) [8]: 35%
Population Fragmented Nuclei (%) [8]: 47%
Population Healthy Nuclei (%) [8]: 33%
Population Hoechst High Intensity Objects (%) [8]: 11%
Population Membrane Permeable-Phenotype (%) [8]: 5%
Population Mitochondria Different-Phenotype (%) [8]: 11%
Population Mitotic Cells (%) [8]: 65%
Population Normal (%) [8]: 88%
Population Pyknosed Nuclei (%) [8]: 18%
Population Tubulin-Different-Phenotype (%) [8]: 41%
Total Cell Count [8]: 120
Population Apoptotic (%) [9]: 61%
Population Fragmented Nuclei (%) [9]: 21%
Population Healthy Nuclei (%) [9]: 68%
Population Hoechst High Intensity Objects (%) [9]: 1%
Population Membrane Permeable-Phenotype (%) [9]: 0%
Population Mitochondria Different-Phenotype (%) [9]: 3%
Population Mitotic Cells (%) [9]: 38%
Population Normal (%) [9]: 98%
Population Pyknosed Nuclei (%) [9]: 9%
Population Tubulin-Different-Phenotype (%) [9]: 23%
Total Cell Count [9]: 137
Population Apoptotic (%) [10]: 50%
Population Fragmented Nuclei (%) [10]: 45%
Population Healthy Nuclei (%) [10]: 32%
Population Hoechst High Intensity Objects (%) [10]: 5%
Population Membrane Permeable-Phenotype (%) [10]: 3%
Population Mitochondria Different-Phenotype (%) [10]: 7%
Population Mitotic Cells (%) [10]: 50%
Population Normal (%) [10]: 94%
Population Pyknosed Nuclei (%) [10]: 22%
Population Tubulin-Different-Phenotype (%) [10]: 57%
Total Cell Count [10]: 85
Population Apoptotic (%) [11]: 84%
Population Fragmented Nuclei (%) [11]: 20%
Population Healthy Nuclei (%) [11]: 63%
Population Hoechst High Intensity Objects (%) [11]: 7%
Population Membrane Permeable-Phenotype (%) [11]: 0%
Population Mitochondria Different-Phenotype (%) [11]: 11%
Population Mitotic Cells (%) [11]: 16%
Population Normal (%) [11]: 92%
Population Pyknosed Nuclei (%) [11]: 16%
Population Tubulin-Different-Phenotype (%) [11]: 28%
Total Cell Count [11]: 162
Population Apoptotic (%) [12]: 50%
Population Fragmented Nuclei (%) [12]: 44%
Population Healthy Nuclei (%) [12]: 38%
Population Hoechst High Intensity Objects (%) [12]: 5%
Population Membrane Permeable-Phenotype (%) [12]: 15%
Population Mitochondria Different-Phenotype (%) [12]: 5%
Population Mitotic Cells (%) [12]: 50%
Population Normal (%) [12]: 94%
Population Pyknosed Nuclei (%) [12]: 17%
Population Tubulin-Different-Phenotype (%) [12]: 50%
Total Cell Count [12]: 110
